From ChEMBL document CHEMBL1148848, “Discovery and preliminary evaluation of 5-(4-phenylbenzyl)oxazole-4-carboxamides as prostacyclin receptor antagonists” (Bioorg Med Chem Lett, 2007)

Assays:
[1] = target: T1, Prostacyclin receptor (Homo sapiens, UniProt P43119); test: Displacement of [3H]iloprost from IP receptor in human platelet membrane; assay type: cell membranes
In short: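 Filter binding with 0.01 μM [3H]-iloprost and 50 μg human platelet membranes. Incubated 1 h at room temperature in 20 mM Hepes, 5 mM MgCl2, pH 7.4, with or without compound. Compound serially diluted in DMSO, final DMSO 1–10%. Filtered, washed twice with PBS, counted by scintillation.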

[2] = target: T1, Prostacyclin receptor; test: Antagonist activity at human IP receptor in HEL 92.1.7 cells assessed as inhibition of iloprost-induced cAMP production; assay type: functional, cell-based
In short: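 HEL 92.1.7 cells cultured in RPMI with 10% FBS, 10 mM Hepes, 1 mM sodium pyruvate, penicillin/streptomycin. 5000 cells preincubated 15 min at 37 °C with compound in 5 mM Hepes, 0.05% BSA buffer. Stimulated with 0.01 μM iloprost for 15 min at 37 °C. cAMP read by LANCE TR-FRET kit. Data normalized to max/min controls; IC50 from curve fit.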

[3] = Metabolic stability in human liver microsomes after 30 mins; assay type: ADME, Microsome; conditions: read-out: Stability
In short: (§1)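 Human or rat liver microsomes, […], incubated 30 min with compound; percent parent remaining.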

[4] = Metabolic stability in rat liver microsome after 30 mins; assay type: ADME; conditions: liver microsomes, read-out: Stability; in short: as §1
[5] = target: Cytochrome P450 2C19 (Homo sapiens, UniProt P33261); test: Inhibition of CYP2C19; assay type: ADME
[6] = Apparent permeability across Caco-2 cells; assay type: ADME, cell-based; conditions: human
[7] = target: hERG (KCNH2) (Homo sapiens, UniProt Q12809); test: Inhibition of hERG at 20 uM by rubidium efflux assay; assay type: toxicity
[8] = target: Prostaglandin E2 receptor EP4 subtype (Homo sapiens, UniProt P35408); test: Inhibition of human recombinant EP4 receptor expressed in 293EBNA cells; assay type: cell-based
[9] = target: Prostaglandin E2 receptor EP2 subtype (Homo sapiens, UniProt P43116); test: Inhibition of human recombinant EP2 receptor expressed in 293EBNA cells; assay type: cell-based
[10] = target: Cytochrome P450 2C9 (Homo sapiens, UniProt P11712); test: Inhibition of CYP2C9; assay type: ADME
[11] = target: Cytochrome P450 3A4 (Homo sapiens, UniProt P08684); test: Inhibition of CYP3A4; assay type: ADME
[12] = target: Cytochrome P450 2D6 (Homo sapiens, UniProt P10635); test: Inhibition of CYP2D6; assay type: ADME
[13] = target: T2, Cytochrome P450 1A2 (Homo sapiens, UniProt P05177); test: Inhibition of CYP1A2; assay type: ADME
T2 sequence (P05177 whole entry): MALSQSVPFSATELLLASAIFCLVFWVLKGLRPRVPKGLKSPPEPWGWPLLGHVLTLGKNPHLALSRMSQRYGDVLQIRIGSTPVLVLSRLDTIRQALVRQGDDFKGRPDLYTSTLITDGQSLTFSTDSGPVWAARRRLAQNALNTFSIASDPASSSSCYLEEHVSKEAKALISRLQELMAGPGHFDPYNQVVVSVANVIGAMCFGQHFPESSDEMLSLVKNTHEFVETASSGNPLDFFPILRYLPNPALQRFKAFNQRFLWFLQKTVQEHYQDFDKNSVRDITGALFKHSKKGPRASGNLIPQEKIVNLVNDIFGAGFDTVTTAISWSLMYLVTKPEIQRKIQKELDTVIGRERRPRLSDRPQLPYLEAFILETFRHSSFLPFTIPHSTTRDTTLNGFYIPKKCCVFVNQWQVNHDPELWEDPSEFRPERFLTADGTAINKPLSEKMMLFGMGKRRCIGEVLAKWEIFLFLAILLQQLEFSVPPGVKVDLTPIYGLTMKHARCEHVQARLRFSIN

T1 sequence (P43119 whole entry): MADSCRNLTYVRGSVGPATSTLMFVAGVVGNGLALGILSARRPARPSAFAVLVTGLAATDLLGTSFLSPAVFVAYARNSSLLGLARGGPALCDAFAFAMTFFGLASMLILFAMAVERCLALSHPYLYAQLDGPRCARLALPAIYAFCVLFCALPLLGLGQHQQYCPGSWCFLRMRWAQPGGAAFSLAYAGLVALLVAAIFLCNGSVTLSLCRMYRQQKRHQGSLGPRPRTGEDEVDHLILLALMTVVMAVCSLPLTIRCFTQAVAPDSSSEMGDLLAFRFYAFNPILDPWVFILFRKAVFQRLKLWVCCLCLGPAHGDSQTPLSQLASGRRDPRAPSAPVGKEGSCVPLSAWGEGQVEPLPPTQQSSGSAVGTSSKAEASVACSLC
Sequence of Cytochrome P450 2D6 (P10635 whole entry): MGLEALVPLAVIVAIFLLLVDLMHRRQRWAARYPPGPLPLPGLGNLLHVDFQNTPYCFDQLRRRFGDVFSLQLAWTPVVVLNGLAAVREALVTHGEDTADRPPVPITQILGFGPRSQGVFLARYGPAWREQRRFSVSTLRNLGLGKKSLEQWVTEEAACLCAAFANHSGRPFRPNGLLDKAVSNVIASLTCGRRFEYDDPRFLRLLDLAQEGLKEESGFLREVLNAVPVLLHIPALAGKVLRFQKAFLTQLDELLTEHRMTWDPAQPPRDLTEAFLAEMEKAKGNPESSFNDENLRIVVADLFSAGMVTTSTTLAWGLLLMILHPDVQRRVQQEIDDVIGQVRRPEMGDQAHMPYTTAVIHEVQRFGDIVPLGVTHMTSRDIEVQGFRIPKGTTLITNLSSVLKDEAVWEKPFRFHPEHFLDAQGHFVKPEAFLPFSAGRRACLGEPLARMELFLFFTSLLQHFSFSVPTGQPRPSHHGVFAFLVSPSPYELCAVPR
Sequence of hERG (KCNH2) (Q12809 whole entry): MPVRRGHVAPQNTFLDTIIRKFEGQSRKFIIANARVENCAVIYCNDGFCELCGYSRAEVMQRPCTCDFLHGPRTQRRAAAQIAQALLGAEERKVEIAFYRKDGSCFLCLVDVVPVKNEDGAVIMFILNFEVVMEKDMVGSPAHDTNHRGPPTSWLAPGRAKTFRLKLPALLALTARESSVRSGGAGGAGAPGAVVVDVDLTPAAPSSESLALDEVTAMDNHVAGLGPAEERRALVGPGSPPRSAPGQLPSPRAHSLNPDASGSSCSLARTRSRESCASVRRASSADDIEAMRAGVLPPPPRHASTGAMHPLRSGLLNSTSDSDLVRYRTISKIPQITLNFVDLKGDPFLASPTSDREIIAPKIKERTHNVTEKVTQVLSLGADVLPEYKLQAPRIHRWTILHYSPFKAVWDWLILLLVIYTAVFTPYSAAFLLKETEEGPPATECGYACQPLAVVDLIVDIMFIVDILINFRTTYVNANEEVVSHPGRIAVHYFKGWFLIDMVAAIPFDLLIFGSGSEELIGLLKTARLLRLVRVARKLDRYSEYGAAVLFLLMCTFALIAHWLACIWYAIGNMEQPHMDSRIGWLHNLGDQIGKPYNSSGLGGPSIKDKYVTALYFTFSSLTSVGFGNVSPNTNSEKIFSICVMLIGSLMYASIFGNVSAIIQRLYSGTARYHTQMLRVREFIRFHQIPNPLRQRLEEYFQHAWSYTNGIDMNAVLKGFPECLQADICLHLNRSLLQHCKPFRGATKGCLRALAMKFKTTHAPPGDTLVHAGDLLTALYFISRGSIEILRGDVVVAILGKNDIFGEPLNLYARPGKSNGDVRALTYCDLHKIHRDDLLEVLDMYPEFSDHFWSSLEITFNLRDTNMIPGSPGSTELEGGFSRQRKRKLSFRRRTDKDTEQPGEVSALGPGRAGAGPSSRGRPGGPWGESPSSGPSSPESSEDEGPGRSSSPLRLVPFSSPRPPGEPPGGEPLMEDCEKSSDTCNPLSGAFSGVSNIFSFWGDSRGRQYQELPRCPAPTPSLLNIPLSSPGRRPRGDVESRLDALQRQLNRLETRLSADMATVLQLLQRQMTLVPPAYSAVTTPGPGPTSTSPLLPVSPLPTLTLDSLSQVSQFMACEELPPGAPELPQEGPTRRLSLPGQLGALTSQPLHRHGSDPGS
Sequence of Cytochrome P450 2C19 (P33261 whole entry): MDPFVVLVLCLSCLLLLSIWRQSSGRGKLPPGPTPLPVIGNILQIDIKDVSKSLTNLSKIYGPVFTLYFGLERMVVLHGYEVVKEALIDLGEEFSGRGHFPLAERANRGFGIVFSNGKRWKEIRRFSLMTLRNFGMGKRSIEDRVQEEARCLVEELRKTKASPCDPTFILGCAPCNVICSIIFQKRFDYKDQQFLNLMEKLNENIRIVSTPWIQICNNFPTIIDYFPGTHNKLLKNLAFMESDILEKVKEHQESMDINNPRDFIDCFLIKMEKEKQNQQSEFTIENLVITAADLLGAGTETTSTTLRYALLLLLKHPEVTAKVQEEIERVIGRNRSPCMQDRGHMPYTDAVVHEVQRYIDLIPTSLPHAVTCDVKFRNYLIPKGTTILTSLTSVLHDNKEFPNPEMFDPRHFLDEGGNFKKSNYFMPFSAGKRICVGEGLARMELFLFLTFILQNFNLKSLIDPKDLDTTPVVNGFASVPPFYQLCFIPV
Sequence of Prostaglandin E2 receptor EP4 subtype (P35408 whole entry): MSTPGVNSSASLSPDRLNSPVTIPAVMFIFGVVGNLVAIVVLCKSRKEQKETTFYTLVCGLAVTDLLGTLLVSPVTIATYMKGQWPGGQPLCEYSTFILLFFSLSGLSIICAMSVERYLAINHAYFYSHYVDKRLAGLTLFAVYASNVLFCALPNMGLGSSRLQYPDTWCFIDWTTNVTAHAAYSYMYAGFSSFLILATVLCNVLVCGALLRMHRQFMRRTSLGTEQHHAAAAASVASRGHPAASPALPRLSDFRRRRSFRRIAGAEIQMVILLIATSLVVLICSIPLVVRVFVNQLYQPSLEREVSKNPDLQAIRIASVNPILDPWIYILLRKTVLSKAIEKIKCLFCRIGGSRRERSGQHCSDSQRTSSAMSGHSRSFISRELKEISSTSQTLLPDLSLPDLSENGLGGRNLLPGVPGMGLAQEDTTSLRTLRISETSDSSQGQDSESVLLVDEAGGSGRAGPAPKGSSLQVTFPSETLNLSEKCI
Sequence of Cytochrome P450 3A4 (P08684 whole entry): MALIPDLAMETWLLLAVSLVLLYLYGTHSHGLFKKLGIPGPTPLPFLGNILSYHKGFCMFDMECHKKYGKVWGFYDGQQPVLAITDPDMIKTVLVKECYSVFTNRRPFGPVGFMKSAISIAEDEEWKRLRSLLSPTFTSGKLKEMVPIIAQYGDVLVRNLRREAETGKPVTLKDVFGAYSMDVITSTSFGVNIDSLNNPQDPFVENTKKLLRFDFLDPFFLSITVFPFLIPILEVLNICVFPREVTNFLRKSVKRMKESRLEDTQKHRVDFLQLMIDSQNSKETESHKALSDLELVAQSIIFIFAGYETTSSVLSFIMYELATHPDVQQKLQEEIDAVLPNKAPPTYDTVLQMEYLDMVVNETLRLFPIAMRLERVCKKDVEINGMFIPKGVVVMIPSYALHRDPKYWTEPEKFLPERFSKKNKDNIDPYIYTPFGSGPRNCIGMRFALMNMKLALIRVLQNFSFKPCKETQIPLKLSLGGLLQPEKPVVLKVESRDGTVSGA
Sequence of Cytochrome P450 2C9 (P11712 whole entry): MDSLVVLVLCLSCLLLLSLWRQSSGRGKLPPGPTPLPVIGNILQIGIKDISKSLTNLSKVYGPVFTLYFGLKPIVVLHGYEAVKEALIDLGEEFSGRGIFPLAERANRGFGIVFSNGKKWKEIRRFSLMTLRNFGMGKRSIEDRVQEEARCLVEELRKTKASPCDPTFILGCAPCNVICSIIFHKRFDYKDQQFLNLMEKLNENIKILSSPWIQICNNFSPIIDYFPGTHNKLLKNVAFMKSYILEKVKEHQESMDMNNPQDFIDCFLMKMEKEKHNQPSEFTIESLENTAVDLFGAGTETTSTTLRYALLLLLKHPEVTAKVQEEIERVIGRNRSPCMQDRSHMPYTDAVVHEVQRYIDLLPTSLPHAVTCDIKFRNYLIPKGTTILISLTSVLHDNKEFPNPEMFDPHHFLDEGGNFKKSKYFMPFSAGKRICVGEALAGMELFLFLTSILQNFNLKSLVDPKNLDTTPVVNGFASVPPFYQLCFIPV
Sequence of Prostaglandin E2 receptor EP2 subtype (P43116 whole entry): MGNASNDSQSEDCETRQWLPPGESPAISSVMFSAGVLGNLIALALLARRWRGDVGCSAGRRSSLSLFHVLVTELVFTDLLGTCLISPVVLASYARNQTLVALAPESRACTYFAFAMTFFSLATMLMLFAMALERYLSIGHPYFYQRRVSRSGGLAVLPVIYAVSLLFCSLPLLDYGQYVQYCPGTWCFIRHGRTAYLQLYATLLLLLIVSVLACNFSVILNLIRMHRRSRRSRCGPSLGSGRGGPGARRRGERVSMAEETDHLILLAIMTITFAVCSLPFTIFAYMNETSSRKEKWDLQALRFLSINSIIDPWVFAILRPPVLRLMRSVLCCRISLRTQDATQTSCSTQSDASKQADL

CC(=O)Nc1cccc(-c2ccc(Cc3ocnc3C(=O)N(C)C)cc2)c1
IC50 [1]: 12400 nM
IC50 [2]: 3580 nM

CC(=O)Nc1cccc(-c2ccc(Cc3ocnc3C(=O)NCCc3ccccc3)cc2)c1
IC50 [1]: 721 nM
IC50 [2]: 138 nM

CC(=O)Nc1cccc(-c2ccc(Cc3ocnc3C(=O)Nc3ccccc3)cc2)c1
IC50 [1]: 3480 nM
IC50 [2]: 828 nM

CC(=O)Nc1cccc(-c2ccc(Cc3ocnc3C(=O)N(C)CCc3ccccc3)cc2)c1
IC50 [1]: 7160 nM
IC50 [2]: 2130 nM

CC(=O)Nc1cccc(-c2ccc(Cc3ocnc3C(=O)NC[C@H](C)c3ccccc3)cc2)c1
IC50 [1]: 53 nM
IC50 [2]: 51 nM
remaining at 0.5 h [3]: 12%
remaining at 0.5 h [4]: 11%

CC(=O)Nc1cccc(-c2ccc(Cc3ocnc3C(=O)NC[C@@H](C)c3ccccc3)cc2)c1
IC50 [1]: 916 nM
IC50 [2]: 296 nM

CC(=O)Nc1cccc(-c2ccc(Cc3ocnc3C(=O)N[C@H](Cc3ccccc3)C(=O)O)cc2)c1
IC50 [1]: 4200 nM
IC50 [2]: 831 nM

CC(=O)Nc1cccc(-c2ccc(Cc3ocnc3C(=O)NCCc3ccccn3)cc2)c1
IC50 [1]: 7600 nM
IC50 [2]: 1010 nM

CC(=O)Nc1cccc(-c2ccc(Cc3ocnc3C(=O)NCCc3ccncc3)cc2)c1
IC50 [1]: 4710 nM
IC50 [2]: 476 nM

CC(=O)Nc1cccc(-c2ccc(Cc3ocnc3C(=O)NCc3ccccc3)cc2)c1
IC50 [1]: 561 nM
IC50 [2]: 66 nM
remaining at 0.5 h [3]: 63%
remaining at 0.5 h [4]: 33%

CC(=O)Nc1cccc(-c2ccc(Cc3ocnc3C(=O)N[C@H]3C[C@@H]3c3ccccc3)cc2)c1
IC50 [1]: 331 nM
IC50 [2]: 358 nM

CNC(=O)c1ncoc1Cc1ccc(-c2cccc(NC(C)=O)c2)cc1
IC50 [1]: 12200 nM
IC50 [2]: 3310 nM

CC(=O)Nc1cccc(-c2ccc(Cc3ocnc3C(=O)NCCN(C)C)cc2)c1
IC50 [1]: 34100 nM
IC50 [2]: 3310 nM

CC(=O)Nc1cccc(-c2ccc(Cc3ocnc3C(=O)N[C@@H](Cc3ccccc3)C(=O)O)cc2)c1
IC50 [5]: > 20000 nM
Papp [6]: 5.5 ×10⁻⁶ cm/s
inhibition at 20 µM [7]: 5%
IC50 [8]: 24000 nM
IC50 [9]: 32000 nM
IC50 [10]: 5100 nM
IC50 [1]: 476 nM
IC50 [2]: 16 nM
remaining at 0.5 h [3]: 100%
remaining at 0.5 h [4]: 91%
IC50 [11]: > 20000 nM
IC50 [12]: > 20000 nM
IC50 [13]: > 20000 nM

CC(=O)Nc1cccc(-c2ccc(Cc3ocnc3C(=O)NCCc3cccnc3)cc2)c1
IC50 [1]: 4950 nM
IC50 [2]: 741 nM

CC(=O)Nc1cccc(-c2ccc(Cc3ocnc3C(=O)NC(C)c3ccccc3)cc2)c1 (racemic)
IC50 [1]: 1230 nM
IC50 [2]: 278 nM

CC(=O)Nc1cccc(-c2ccc(Cc3ocnc3C(=O)NCC(C)c3ccccc3)cc2)c1 (racemic)
IC50 [1]: 77 nM
